Assay results taken from ChEMBL document CHEMBL4043303, “Development of Novel Melanocortin Receptor Agonists Based on the Cyclic Peptide Framework of Sunflower Trypsin Inhibitor-1” (J Med Chem, 2018).
Where a SMILES comes first, the peptide text is derived from it. Bridges are numbered along the chain shown (N, C = ends). [ ]: non-standard residue; d: D form. NMeW = CN[C@@H](Cc1c[nH]c2ccccc12)C(=O)O

Legend:
[1] = Solubility of the compound in water at 1 mM; assay type: physicochemical; conditions: buffer, 1000 µM
Melanocortin receptor 4 [2] = biological target: T1, Melanocortin receptor 4 (Homo sapiens, UniProt P32245); assay: Displacement of [125I]-NDP-alpha-MSH from human MC4R LBD expressed in HEK293 cell membranes incubated for 16 to 23 hrs in dark by scintillation proximity assay; parameters: concentration or dose not given beside the values; conditions: concentration not given here
T1 sequence (P32245 whole entry, the tested form may be a part): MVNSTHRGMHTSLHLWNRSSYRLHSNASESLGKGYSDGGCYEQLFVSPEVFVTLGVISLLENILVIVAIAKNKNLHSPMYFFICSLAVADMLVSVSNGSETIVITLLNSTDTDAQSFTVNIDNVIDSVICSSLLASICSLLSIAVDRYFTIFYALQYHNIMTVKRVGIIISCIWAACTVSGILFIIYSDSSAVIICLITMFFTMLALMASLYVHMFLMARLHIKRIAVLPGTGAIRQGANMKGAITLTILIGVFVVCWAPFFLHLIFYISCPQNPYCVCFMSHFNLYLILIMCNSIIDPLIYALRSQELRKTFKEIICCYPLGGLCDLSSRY

Melanocortin receptor 4 [3] = biological target: T1, Melanocortin receptor 4; assay: Agonist activity at human MC4R expressed in low doxycyclin-treated HEK293 cell membranes assessed as increase in cAMP production after 45 mins by HTRF method; assay type: functional, cell-based
Method in brief: (§1)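 T-REx-293 cells stably expressing doxycycline-inducible human MC1R, MC3R or MC4R; expression induced 24 h with 0.1 ng/mL (low) or 10 ng/mL (high, MC4R only) doxycycline. 1000 cells/well in HBSS, 20 mM HEPES pH 7.4, 0.1% BSA, 1 mM IBMX; stimulated at 37 °C. Time-resolved FRET cAMP read-out normalized to NDP-α-MSH maximum.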

Melanocortin receptor 3 [4] = biological target: T2, Melanocortin receptor 3 (Homo sapiens, UniProt P41968); assay: Displacement of [125I]-NDP-alpha-MSH from human MC3R LBD expressed in HEK293 cell membranes incubated for 16 to 23 hrs in dark by scintillation proximity assay; parameters: concentration or dose not given beside the values; conditions: concentration not given here
T2 sequence (P41968 whole entry, the tested form may be a part): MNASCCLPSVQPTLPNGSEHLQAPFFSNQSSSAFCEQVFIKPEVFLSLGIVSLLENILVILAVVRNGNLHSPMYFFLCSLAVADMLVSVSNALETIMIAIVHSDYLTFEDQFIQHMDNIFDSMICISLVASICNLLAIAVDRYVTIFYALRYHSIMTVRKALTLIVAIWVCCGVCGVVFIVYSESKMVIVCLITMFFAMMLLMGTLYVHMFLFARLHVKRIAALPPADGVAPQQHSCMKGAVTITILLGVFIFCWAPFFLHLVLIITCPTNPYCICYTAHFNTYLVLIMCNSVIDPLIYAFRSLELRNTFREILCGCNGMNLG

Melanocortin receptor 4 [5] = biological target: T1, Melanocortin receptor 4; assay: Agonist activity at human MC4R expressed in high doxycyclin-treated HEK293 cell membranes assessed as increase in cAMP production after 15 mins by HTRF method; assay type: functional, cell-based; method in brief: as §1
[6] = biological target: T3, Melanocyte-stimulating hormone receptor (Homo sapiens, UniProt Q01726); assay: Displacement of [125I]-NDP-alpha-MSH from human MC1R LBD expressed in HEK293 cell membranes incubated for 16 to 23 hrs in dark by scintillation proximity assay; parameters: concentration or dose not given beside the values; conditions: concentration not given here
T3 sequence (Q01726 whole entry, looked up, the tested form may be a part): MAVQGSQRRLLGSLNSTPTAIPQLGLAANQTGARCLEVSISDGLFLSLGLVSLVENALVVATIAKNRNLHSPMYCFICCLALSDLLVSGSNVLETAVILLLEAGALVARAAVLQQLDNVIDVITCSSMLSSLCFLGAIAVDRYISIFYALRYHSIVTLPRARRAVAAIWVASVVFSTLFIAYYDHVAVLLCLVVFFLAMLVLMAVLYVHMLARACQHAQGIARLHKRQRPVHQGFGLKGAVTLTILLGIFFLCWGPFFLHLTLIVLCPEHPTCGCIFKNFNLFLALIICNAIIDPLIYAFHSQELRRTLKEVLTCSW

Melanocortin receptor 3 [7] = biological target: T2, Melanocortin receptor 3; assay: Agonist activity at human MC3R expressed in low doxycyclin-treated HEK293 cell membranes assessed as increase in cAMP production after 45 mins by HTRF method; assay type: functional, cell-based; parameters: concentration or dose not given beside the values; method in brief: as §1
Melanocortin receptor 5 = Melanocortin receptor 5 (Homo sapiens, UniProt P33032); assay: Displacement of [125I]-NDP-alpha-MSH from human MC5R LBD expressed in HEK293 cell membranes incubated for 16 to 23 hrs in dark by scintillation proximity assay; parameters: concentration or dose not given beside the values; conditions: concentration not given here
Sequence of Melanocortin receptor 5 (P33032 whole entry, the tested form may be a part): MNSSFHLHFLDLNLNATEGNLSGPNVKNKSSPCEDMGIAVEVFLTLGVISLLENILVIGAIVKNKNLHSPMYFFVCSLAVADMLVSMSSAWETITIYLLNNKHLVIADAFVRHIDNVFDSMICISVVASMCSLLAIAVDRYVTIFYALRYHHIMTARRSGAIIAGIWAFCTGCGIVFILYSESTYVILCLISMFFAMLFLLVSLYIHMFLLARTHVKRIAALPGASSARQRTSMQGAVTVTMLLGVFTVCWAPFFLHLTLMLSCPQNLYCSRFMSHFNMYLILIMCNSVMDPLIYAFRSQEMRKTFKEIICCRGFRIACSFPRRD

[8] = biological target: T3, Melanocyte-stimulating hormone receptor; assay: Agonist activity at human MC1R expressed in low doxycyclin-treated HEK293 cell membranes assessed as increase in cAMP production after 45 mins by HTRF method; assay type: functional, cell-based

| SMILES | solubility [1] | inhibition (Melanocortin receptor 4 [2]) | Activity (Melanocortin receptor 4 [3]) | inhibition (Melanocortin receptor 3 [4]) | Activity (Melanocortin receptor 4 [5]) | inhibition [6] | Activity (Melanocortin receptor 3 [7]) | inhibition (Melanocortin receptor 5) | Activity [8] |
| --- | --- | --- | --- | --- | --- | --- | --- | --- | --- |
| CC[C@H](C)[C@@H]1NC(=O)[C@@H]2CCCN2C(=O)[C@@H]2CCCN2C(=O)[C@H]([C@@H](C)CC)NC(=O)[C@H](CO)NC(=O)[C@H](C)NC(=O)[C@H]([C@@H](C)O)NC(=O)[C@@H]2CSSC[C@H](NC1=O)C(=O)N(C)[C@@H](Cc1cnc[nH]1)C(=O)N[C@H](Cc1ccccc1)C(=O)N[C@@H](CCCNC(=N)N)C(=O)N[C@@H](Cc1c[nH]c3ccccc13)C(=O)N[C@@H](CCCNC(=N)N)C(=O)N2 | Soluble |  |  |  |  |  |  |  |  |
| CC[C@H](C)[C@@H]1NC(=O)[C@@H]2CCCN2C(=O)[C@@H]2CCCN2C(=O)[C@H]([C@@H](C)CC)NC(=O)[C@H](CO)NC(=O)[C@H](C)NC(=O)[C@H]([C@H](C)O)NC(=O)[C@@H]2CSSC[C@H](NC1=O)C(=O)N(C)[C@@H](Cc1cnc[nH]1)C(=O)N[C@H](Cc1ccccc1)C(=O)N[C@@H](CCCNC(=N)N)C(=O)N(C)[C@@H](Cc1c[nH]c3ccccc13)C(=O)N[C@@H](CCCNC(=N)N)C(=O)N2 |  | 100% | 100% | 100% | 100% | 100% | 100% | 100% | 100% |
| CC[C@H](C)[C@@H]1NC(=O)[C@@H]2CCCN2C(=O)[C@@H]2CCCN2C(=O)[C@H]([C@@H](C)CC)NC(=O)[C@H](CO)NC(=O)[C@H](C)NC(=O)[C@H]([C@@H](C)O)NC(=O)[C@@H]2CSSC[C@H](NC1=O)C(=O)N[C@@H](Cc1c[nH]cn1)C(=O)N[C@H](Cc1ccccc1)C(=O)N(C)[C@@H](CCCNC(=N)N)C(=O)N(C)[C@@H](Cc1c[nH]c3ccccc13)C(=O)N[C@@H](CCCNC(=N)N)C(=O)N2 | Soluble |  |  |  |  |  |  |  |  |
| CC[C@H](C)[C@@H]1NC(=O)[C@@H]2CCCN2C(=O)[C@H](Cc2c[nH]c3ccccc23)N(C)C(=O)[C@H](CCCNC(=N)N)NC(=O)[C@@H](Cc2ccccc2)NC(=O)[C@H](Cc2cnc[nH]2)NC(=O)[C@H]([C@@H](C)O)NC(=O)[C@@H]2CSSC[C@H](NC1=O)C(=O)N[C@@H](Cc1ccccc1)C(=O)N1CCC[C@H]1C(=O)N[C@@H](CC(=O)O)C(=O)NCC(=O)N[C@@H](CCCNC(=N)N)C(=O)N2 (cyclo(CFPDGRCTH[dF]R[NMeW]PI); disulfide 1-7) | Soluble | 100% | 100% | 100% | 100% | 100% | 100% | 100% | 100% |
| CC[C@H](C)[C@@H]1NC(=O)[C@@H]2CCCN2C(=O)[C@@H]2CCCN2C(=O)[C@H]([C@@H](C)CC)NC(=O)[C@H](CO)NC(=O)[C@H](C)NC(=O)[C@H]([C@@H](C)O)NC(=O)[C@@H]2CSSC[C@H](NC1=O)C(=O)N(C)[C@@H](Cc1cnc[nH]1)C(=O)N[C@H](Cc1ccccc1)C(=O)N(C)[C@@H](CCCNC(=N)N)C(=O)N[C@@H](Cc1c[nH]c3ccccc13)C(=O)N[C@@H](CCCNC(=N)N)C(=O)N2 | Soluble |  |  |  |  |  |  |  |  |
| CC[C@H](C)[C@@H]1NC(=O)[C@@H]2CCCN2C(=O)[C@H](Cc2c[nH]c3ccccc23)NC(=O)[C@H](CCCNC(=N)N)N(C)C(=O)[C@@H](Cc2ccccc2)NC(=O)[C@H](Cc2cnc[nH]2)N(C)C(=O)[C@H]([C@@H](C)O)NC(=O)[C@@H]2CSSC[C@H](NC1=O)C(=O)N[C@@H](Cc1ccccc1)C(=O)N1CCC[C@H]1C(=O)N[C@@H](CC(=O)O)C(=O)NCC(=O)N[C@@H](CCCNC(=N)N)C(=O)N2 | Soluble | 100% | 100% | 100% | 100% | 100% | 100% | 100% | 100% |
| CC[C@H](C)[C@@H]1NC(=O)[C@@H]2CCCN2C(=O)[C@@H]2CCCN2C(=O)[C@H]([C@@H](C)CC)NC(=O)[C@H](CO)NC(=O)[C@H](C)NC(=O)[C@H]([C@@H](C)O)NC(=O)[C@@H]2CSSC[C@H](NC1=O)C(=O)N[C@@H](Cc1cnc[nH]1)C(=O)N[C@H](Cc1ccccc1)C(=O)N(C)[C@@H](CCCNC(=N)N)C(=O)N[C@@H](Cc1c[nH]c3ccccc13)C(=O)N[C@@H](CCCNC(=N)N)C(=O)N2 | Soluble |  |  |  |  |  |  |  |  |
| CC[C@H](C)[C@@H]1NC(=O)[C@@H]2CCCN2C(=O)[C@@H]2CCCN2C(=O)[C@H]([C@@H](C)CC)NC(=O)[C@H](CO)NC(=O)[C@H](C)NC(=O)[C@H]([C@@H](C)O)NC(=O)[C@@H]2CSSC[C@H](NC1=O)C(=O)N(C)[C@@H](Cc1cnc[nH]1)C(=O)N[C@H](Cc1ccccc1)C(=O)N(C)[C@@H](CCCNC(=N)N)C(=O)N(C)[C@@H](Cc1c[nH]c3ccccc13)C(=O)N[C@@H](CCCNC(=N)N)C(=O)N2 | Soluble |  |  |  |  |  |  |  |  |
| CC[C@H](C)[C@@H]1NC(=O)[C@@H]2CCCN2C(=O)[C@@H]2CCCN2C(=O)[C@H]([C@@H](C)CC)NC(=O)[C@H](CO)NC(=O)[C@H](C)NC(=O)[C@H]([C@H](C)O)NC(=O)[C@@H]2CSSC[C@H](NC1=O)C(=O)N(C)[C@@H](Cc1cnc[nH]1)C(=O)N[C@H](Cc1ccccc1)C(=O)N[C@@H](CCCNC(=N)N)C(=O)N[C@@H](Cc1c[nH]c3ccccc13)C(=O)N[C@@H](CCCNC(=N)N)C(=O)N2 |  | 100% | 100% | 100% | 100% | 100% | 100% | 100% | 100% |
| CC[C@H](C)[C@@H]1NC(=O)[C@@H]2CCCN2C(=O)[C@@H]2CCCN2C(=O)[C@H]([C@@H](C)CC)NC(=O)[C@H](CO)NC(=O)[C@H](C)NC(=O)[C@H]([C@@H](C)O)NC(=O)[C@@H]2CSSC[C@H](NC1=O)C(=O)N[C@@H](Cc1cnc[nH]1)C(=O)N[C@H](Cc1ccccc1)C(=O)N[C@@H](CCCNC(=N)N)C(=O)N[C@@H](Cc1c[nH]c3ccccc13)C(=O)N[C@@H](CCCNC(=N)N)C(=O)N2 | Soluble |  |  |  |  |  |  |  |  |
| CC[C@H](C)[C@@H]1NC(=O)[C@@H]2CCCN2C(=O)[C@@H]2CCCN2C(=O)[C@H]([C@@H](C)CC)NC(=O)[C@H](CO)NC(=O)[C@H](C)NC(=O)[C@H]([C@H](C)O)NC(=O)[C@@H]2CSSC[C@H](NC1=O)C(=O)N(C)[C@@H](Cc1cnc[nH]1)C(=O)N[C@H](Cc1ccccc1)C(=O)N(C)[C@@H](CCCNC(=N)N)C(=O)N(C)[C@@H](Cc1c[nH]c3ccccc13)C(=O)N[C@@H](CCCNC(=N)N)C(=O)N2 |  | 100% | 100% | 100% | 100% | 100% | 100% | 100% | 100% |
| CC[C@H](C)[C@@H]1NC(=O)[C@@H]2CCCN2C(=O)[C@@H]2CCCN2C(=O)[C@H]([C@@H](C)CC)NC(=O)[C@H](CO)NC(=O)[C@H](C)NC(=O)[C@H]([C@H](C)O)NC(=O)[C@@H]2CSSC[C@H](NC1=O)C(=O)N(C)[C@@H](Cc1cnc[nH]1)C(=O)N[C@H](Cc1ccccc1)C(=O)N(C)[C@@H](CCCNC(=N)N)C(=O)N[C@@H](Cc1c[nH]c3ccccc13)C(=O)N[C@@H](CCCNC(=N)N)C(=O)N2 |  | 100% | 100% | 100% | 100% | 100% | 100% | 100% | 100% |
| CC[C@H](C)[C@@H]1NC(=O)[C@@H]2CCCN2C(=O)[C@@H]2CCCN2C(=O)[C@H]([C@@H](C)CC)NC(=O)[C@H](CO)NC(=O)[C@H](C)NC(=O)[C@H]([C@@H](C)O)NC(=O)[C@@H]2CSSC[C@H](NC1=O)C(=O)N[C@@H](Cc1cnc[nH]1)C(=O)N[C@H](Cc1ccccc1)C(=O)N[C@@H](CCCNC(=N)N)C(=O)N(C)[C@@H](Cc1c[nH]c3ccccc13)C(=O)N[C@@H](CCCNC(=N)N)C(=O)N2 | Soluble |  |  |  |  |  |  |  |  |
| CC[C@H](C)[C@@H]1NC(=O)[C@@H]2CCCN2C(=O)[C@@H]2CCCN2C(=O)[C@H]([C@@H](C)CC)NC(=O)[C@H](CO)NC(=O)[C@H](C)NC(=O)[C@H]([C@@H](C)O)NC(=O)[C@@H]2CSSC[C@H](NC1=O)C(=O)N(C)[C@@H](Cc1cnc[nH]1)C(=O)N[C@H](Cc1ccccc1)C(=O)N[C@@H](CCCNC(=N)N)C(=O)N(C)[C@@H](Cc1c[nH]c3ccccc13)C(=O)N[C@@H](CCCNC(=N)N)C(=O)N2 | Soluble |  |  |  |  |  |  |  |  |
| CC[C@H](C)[C@@H]1NC(=O)[C@@H]2CCCN2C(=O)[C@@H]2CCCN2C(=O)[C@H]([C@@H](C)CC)NC(=O)[C@H](CO)NC(=O)[C@H](C)NC(=O)[C@H]([C@H](C)O)NC(=O)[C@@H]2CSSC[C@H](NC1=O)C(=O)N[C@@H](Cc1cnc[nH]1)C(=O)N[C@H](Cc1ccccc1)C(=O)N[C@@H](CCCNC(=N)N)C(=O)N(C)[C@@H](Cc1c[nH]c3ccccc13)C(=O)N[C@@H](CCCNC(=N)N)C(=O)N2 |  | 100% | 100% | 100% | 100% | 100% | 100% | 100% | 100% |
